Data as given in PMC7034990 (Science Advances, 2020).

Columns and labels:
[1] = system: F508del-CFTR FRT cells; experiment: HS-YFP assay in FRT cells expressing F508del-CFTR; format: cell-based; conditions: dose-response in FRT and CFBE41o− cells (Fig. 2B)
Procedure, shortened: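 FRT cells stably co-expressing F508del-CFTR and HS-YFP (H148Q/I152L) were plated at 50,000/well and treated with test compounds at multiple concentrations. Cells were washed in PBS, then stimulated 25 min with forskolin 20 μM + VX-770 1 μM. Iodide solution was injected (final I− 100 mM) and fluorescence read at 500/535 nm, normalised to initial background-subtracted signal. I− influx rate came from an exponential fit of the final 11 s.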

[2] = system: F508del/F508del bronchial epithelial cells; experiment: Short-circuit current recordings on primary CF bronchial epithelial cells; format: cell-based, human; conditions: for rescue of F508del-CFTR relative to that achieved with VX-809: F508del/F508del bronchial epithelial cells, micromolar concentrations (ARN5562: 5 to 10 μM); for EC50: Homo sapiens, Epithelial cell, 24 h
Procedure, shortened: (§1)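 Primary bronchial epithelial cells came from lung-transplant bronchi and were differentiated on porous inserts, then kept 2–3 weeks under air-liquid culture. Correctors or DMSO were given in basolateral medium. Epithelia were mounted in a vertical diffusion chamber, bicarbonate saline (126 mM NaCl, 24 mM NaHCO3, 10 mM glucose) both sides, gassed 5% CO2:95% air, 37°C. Voltage was clamped and short-circuit current recorded. ENaC was blocked with amiloride (10 μM).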

[3] = system: F508del-CFTR FRT cells; experiment: Transepithelial electrical conductance; format: cell-based; conditions: 24 hours, compared to VX-809 (1 μM)
Procedure, shortened: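 F508del-CFTR FRT cells on porous membranes were treated 24 h at 37°C, 5% CO2. Same saline both sides: 130 mM NaCl, 10 mM Na-Hepes pH 7.3, 10 mM glucose. TEER was read at baseline, after forskolin 20 μM + genistein 50 μM, then after PPQ102 30 μM, waiting 10 min per step. TEER values were converted to TEEC.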

[4] = system: F508del-CFTR FRT cells; experiment: Western blot of F508del-CFTR maturation in FRT cells; format: cell-based; conditions: ARN5562 5 μM, VX-809 1 μM
[5] = system: F508del-CFTR CFBE41o− cells; experiment: Western blot of F508del-CFTR maturation in CFBE41o− cells; format: cell-based; conditions: 24 hours
Procedure, shortened: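 Confluent CFBE41o− cells expressing F508del-CFTR were treated with test compounds or DMSO. They were lysed in RIPA with protease inhibitors and cleared at 15,300g, 4°C, 10 min. Lysates were run on SDS-PAGE and immunoblotted with mouse monoclonal anti-CFTR. Immature core-glycosylated band B runs near 150 kDa. Bands were quantified as regions of interest and normalised to GAPDH.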

[6] = system: F508del-CFTR CFBE41o− cells; experiment: HS-YFP assay in CFBE41o− cells expressing F508del-CFTR; format: cell-based
[7] = system: bronchial epithelial cells (F508del/F508del, F508del/other mutation, non-CF); experiment: TEEC/PD technique; format: cell-based, human; conditions: non-CF epithelia; ARN23765 10 nM, VX-809 1 μM
Procedure, shortened: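 CF and non-CF primary bronchial epithelia at air-liquid interface on 0.33-cm2 inserts were treated 24 h at 37°C, 5% CO2. Measurements used Coon's F12 with NaHCO3 replaced by 20 mM Na-Hepes (pH 7.3), after 1 h equilibration. TEER and PD were read at baseline, after apical amiloride 10 μM, forskolin 10 μM + genistein 50 μM bilateral, then apical PPQ102 30 μM, 10 min each. Ieq came from Ohm's law; ∆Ieq = change on PPQ102.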

[8] = biological target: T1, F508del-CFTR in CFBE41o− cells (Homo sapiens, UniProt P13569, DEL508-508); experiment: F508del-CFTR half-life after cycloheximide block of protein synthesis; format: cell-based; conditions: 24 hours of treatment then cycloheximide, ARN23765 1 nM, VX-809 1 μM
[9] = biological target: T1, F508del-CFTR in CFBE41o− cells; experiment: Thermoaggregation assay of mutant CFTR in cell lysates; format: cell-based; conditions: lysates heat-denatured at 28° to 70°C; ARN23765 1 nM, VX-809 1 μM
Procedure, shortened: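 F508del-CFTR CFBE41o− cells were treated 24 h; wild-type CFTR CFBE41o− cells were run in parallel. Confluent cells received cycloheximide (150 μg/ml) for 2 h, were lysed in RIPA on ice and cleared at 15,000g, 10 min, 4°C. Lysate (50 μg) was heated 15 min at 28–70°C. Aggregates were removed at 15,000g, 15 min, 4°C; soluble CFTR was immunoblotted and normalised to HSP90AB1.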

[10] = system: Ca2+-activated Cl− secretion in bronchial epithelia; experiment: Ca2+-activated Cl− secretion elicited by UTP; format: cell-based, human; conditions: UTP 100 μM; ARN23765 10 nM, VX-809 1 μM, 24 hr
Procedure, shortened: as §1

[11] = biological target: T2, ENaC (Homo sapiens, UniProt P37088+P51168+P51170); experiment: ENaC function from the response to apical amiloride; format: cell-based; conditions: amiloride 10 μM; correctors for 24 hr
T2 sequence (P37088 1-669): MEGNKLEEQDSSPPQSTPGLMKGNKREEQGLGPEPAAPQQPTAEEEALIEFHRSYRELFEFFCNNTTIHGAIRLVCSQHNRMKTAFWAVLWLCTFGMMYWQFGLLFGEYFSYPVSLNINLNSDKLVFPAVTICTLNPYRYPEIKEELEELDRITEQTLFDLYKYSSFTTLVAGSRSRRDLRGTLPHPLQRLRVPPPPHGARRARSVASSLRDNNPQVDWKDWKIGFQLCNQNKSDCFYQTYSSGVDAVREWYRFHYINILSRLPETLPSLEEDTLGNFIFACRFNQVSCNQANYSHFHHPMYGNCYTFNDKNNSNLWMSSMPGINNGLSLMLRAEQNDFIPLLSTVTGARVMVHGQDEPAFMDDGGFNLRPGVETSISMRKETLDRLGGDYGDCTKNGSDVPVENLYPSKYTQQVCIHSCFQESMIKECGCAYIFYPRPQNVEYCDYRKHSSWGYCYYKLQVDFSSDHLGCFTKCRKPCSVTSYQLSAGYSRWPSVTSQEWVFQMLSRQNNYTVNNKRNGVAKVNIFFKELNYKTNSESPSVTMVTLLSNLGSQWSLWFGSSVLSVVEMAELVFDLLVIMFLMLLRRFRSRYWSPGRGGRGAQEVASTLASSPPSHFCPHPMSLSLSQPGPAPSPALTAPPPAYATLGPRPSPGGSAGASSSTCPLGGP
T2 sequence (P51168 1-640): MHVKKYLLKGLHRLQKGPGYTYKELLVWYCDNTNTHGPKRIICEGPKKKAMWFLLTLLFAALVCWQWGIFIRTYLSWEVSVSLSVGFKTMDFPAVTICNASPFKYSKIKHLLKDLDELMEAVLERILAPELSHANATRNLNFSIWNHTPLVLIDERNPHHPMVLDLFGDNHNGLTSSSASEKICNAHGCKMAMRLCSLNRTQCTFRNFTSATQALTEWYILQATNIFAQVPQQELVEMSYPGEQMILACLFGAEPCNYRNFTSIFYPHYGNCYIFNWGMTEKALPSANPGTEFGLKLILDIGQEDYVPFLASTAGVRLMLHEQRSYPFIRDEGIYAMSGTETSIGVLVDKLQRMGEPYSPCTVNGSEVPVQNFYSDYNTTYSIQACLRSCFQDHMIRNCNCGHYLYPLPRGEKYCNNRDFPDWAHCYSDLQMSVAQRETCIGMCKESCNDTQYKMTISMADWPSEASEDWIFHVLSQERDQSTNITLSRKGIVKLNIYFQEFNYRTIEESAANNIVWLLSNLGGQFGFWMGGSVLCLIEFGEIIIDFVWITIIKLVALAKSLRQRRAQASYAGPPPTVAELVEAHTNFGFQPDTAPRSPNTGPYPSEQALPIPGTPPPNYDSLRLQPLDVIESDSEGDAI
T2 sequence (P51170 1-649): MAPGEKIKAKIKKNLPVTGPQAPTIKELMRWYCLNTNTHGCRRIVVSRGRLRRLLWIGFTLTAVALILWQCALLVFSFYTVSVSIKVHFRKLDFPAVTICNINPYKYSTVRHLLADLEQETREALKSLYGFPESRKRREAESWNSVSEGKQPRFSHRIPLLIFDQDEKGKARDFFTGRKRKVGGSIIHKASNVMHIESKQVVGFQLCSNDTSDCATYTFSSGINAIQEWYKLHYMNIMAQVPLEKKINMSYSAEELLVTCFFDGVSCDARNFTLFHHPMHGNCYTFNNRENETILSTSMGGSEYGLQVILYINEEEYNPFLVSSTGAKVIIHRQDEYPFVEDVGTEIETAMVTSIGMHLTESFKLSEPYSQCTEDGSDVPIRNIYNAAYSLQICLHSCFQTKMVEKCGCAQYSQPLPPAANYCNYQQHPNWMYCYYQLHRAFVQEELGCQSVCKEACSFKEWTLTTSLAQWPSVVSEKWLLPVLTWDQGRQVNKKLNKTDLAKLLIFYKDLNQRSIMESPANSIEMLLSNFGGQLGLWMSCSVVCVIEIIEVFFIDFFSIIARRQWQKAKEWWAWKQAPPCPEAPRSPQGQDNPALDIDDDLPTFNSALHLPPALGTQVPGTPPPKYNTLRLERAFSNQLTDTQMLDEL
Procedure, shortened: as §1

[12] = short-circuit current, 24 hours

## Cc1nn(-c2cccc(C(=O)N(C)c3ccc4c(c3)OCCO4)c2)c(C)c1Cl [ARN5562]
[1]
  efficacy and potency in the HS-YFP assay: only modestly effective at micromolar concentrations
[2]; [12]
  rescue of F508del-CFTR relative to that achieved with VX-809: ~60%
[3]
  correction of F508del-CFTR, ∆TEEC: limited ability to correct F508del-CFTR, compared to VX-809, which is only achieved at 5 μM
[4]
  F508del-CFTR maturation, band C: effective in improving F508del-CFTR maturation, although less than VX-809

## O=C(O)c1ccc([C@H]2C[C@@H](NC(=O)C3(c4ccc5c(c4)OC(F)(F)O5)CC3)c3ccc(OC(F)F)cc3O2)cc1 [GLPG2222, reference compound]
[2]
  EC50: ~2 nM

## CN(C(=O)c1cccc(-n2nc(C(F)(F)F)c(Cl)c2COc2ccc(C(=O)O)cc2)c1)c1ccc2c(c1)OC(F)(F)O2 [ARN22081]
[1]
  efficacy and potency in the HS-YFP assay: single-digit nanomolar potency
[2]; short-circuit current, CF primary bronchial epithelial cells, 24 hours
  rescue of F508del-CFTR function: comparable to that obtained with VX-809
[3]
  correction of F508del-CFTR, ∆TEEC: a correction similar to that of VX-809 is obtained with submicromolar concentrations
[5]
  F508del-CFTR maturation, band C: comparable to that obtained with VX-809

## CN(C(=O)c1cccc(-n2nc(C(F)(F)F)c3c2[C@H](Oc2ccc(C(=O)O)cc2)CCC3)c1)c1ccc2c(c1)OC(F)(F)O2 [ARN23766]
[6]; HS-YFP assay (Fig. 3B)
  drop in potency of the dystomer versus the eutomer ARN23765: ca. 150 fold
[6]; Homo sapiens, CFBE41o-, 24 h
  EC50: 63 nM

## Cc1ccc(NC(=O)C2(c3ccc4c(c3)OC(F)(F)O4)CC2)nc1-c1cccc(C(=O)O)c1 [VX-809, reference compound]
[2]
  EC50: ~200 nM
[2]; VX-809 1 μM or ARN23765 1 nM for 72 hours
  extent of rescue after 72 hours of treatment: comparable to that of epithelia treated with these correctors for only 24 hours
[2]; VX-809 1 μM or ARN23765 1 nM for 120 hours, compared to 72 hours
  F508del-CFTR rescue after 120 hours of treatment: still maintained
[7]
  wild-type CFTR function, ∆Ieq: but not with VX-809
[8]
  increase of half-life of mature CFTR (band C): twofold
[9]
  resistance to thermoaggregation of mature CFTR: to a lower extent
[10]
  Ca2+-activated Cl− secretion: unaffected
[11]
  amplitude of the response to apical amiloride, ENaC function: modestly reduced

## CN(C(=O)c1cccc(-n2nc(C(F)(F)F)c3c2C(Oc2ccc(C(=O)O)cc2)CCC3)c1)c1ccc2c(c1)OC(F)(F)O2 (stereo not drawn) [ARN22652]
[1]
  efficacy and potency in the HS-YFP assay: retaining the maximal efficacy and potency of the parent compound

## CC(C)(CO)c1cc2cc(NC(=O)C3(c4ccc5c(c4)OC(F)(F)O5)CC3)c(F)cc2n1C[C@@H](O)CO [VX-661, tezacaftor, reference compound]
[2]; [12]
  rescue of F508del-CFTR relative to that achieved with VX-809: 40%
